In PMC5241585 (International Journal for Parasitology: Drugs and Drug …, 2016):
Like-named read-outs stand apart in the source and are kept apart here. Marks after values point to notes of the source that are not given here.

Legend:
P. falciparum 3D7 = P. falciparum 3D7 3H-hypoxanthine incorporation growth inhibition assay; format: cell-based; conditions: Plasmodium falciparum, 3D7, 48 h, read-out: P. falciparum 3D7 IC50
P. knowlesi A1H.1 = P. knowlesi A1H.1 3H-hypoxanthine incorporation growth inhibition assay; format: cell-based; conditions: Plasmodium knowlesi, 48 h, read-out: P. knowlesi A1H.1 IC50
[1] = tested on: free L. donovani promastigotes; experiment: Resazurin reduction assay, L. donovani promastigotes; format: cell-based, Leishmania donovani; conditions: for inhibition at 20 µM: Leishmania donovani, read-out: inhibition of free L. donovani promastigotes
[2] = tested on: human Neonatal Foreskin Fibroblast (NFF) cells; conditions: read-out: NFF IC50; previously published; ref Engel et al., 2015; cited from earlier work
[3] = tested on: Human Embryonic Kidney (HEK 293) cells; conditions: read-out: HEK 293 IC50; previously published; ref Engel et al., 2015; cited from earlier work
P. berghei QIMR = experiment: In vivo anti-Plasmodium efficacy in infected BALB/c mice; conditions: for peripheral blood parasitemia compared to vehicle-only control mice: 25 mg/kg oral gavage twice daily for four days; for days after infection with significant reduction in parasitemia (P < 0.05): 25 mg/kg orally twice daily for four days
Outline: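 Female BALB/c mice, 6–8 weeks old, six per group, infected i.p. with […] P. berghei QIMR-infected erythrocytes from a passage mouse. Oral gavage of 25 mg/kg test compound in DMSO/PBS (100 μL) twice daily for four days, starting 2 h p.i. with 4 h between doses. Chloroquine 10 mg/kg oral twice daily for three days. Giemsa thin smears read daily from day 4 (>800 erythrocytes per mouse).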

Plasmodium parasites = experiment: Ratios derived from Table 1 IC50 values; format: cell-based
S. mansoni adult worms = experiment: Adult worm pair stability and egg laying in culture; format: cell-based, Schistosoma mansoni
Outline: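 S. mansoni adult worm pairs kept in culture with test compound at 10 μM. Pairing and egg laying expressed as mean % of DMSO control (set to 100%). Praziquantel (10 μM) served as control. Run in triplicate on two separate occasions.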

[4] = Oral pharmacokinetics in humans; format: in vivo
[5] = cited from earlier work
[6] = Oral pharmacokinetics in mice; conditions: mice dosed orally with 50 mg/kg; ref Yeo et al., 2007
[7] = female BALB/c nude mice, oral 50 mg/kg; ref Yeo et al., 2007; cited from earlier work
[8] = humans, 15–80 mg oral panobinostat, ref Prince et al., 2009
[9] = humans, 200–600 mg oral vorinostat, ref Kavanaugh et al., 2010

O=C(/C=C/c1cccc(S(=O)(=O)Nc2ccccc2)c1)NO [Belinostat]
IC50 (P. falciparum 3D7): 170 nM
IC50 (P. knowlesi A1H.1): 190 nM
inhibition at 20 µM [1]: 20 to 35%
IC50 [2]: 2370 nM
IC50 [3]: 1420 nM

CCN(CC)CCCC(C)Nc1ccnc2cc(Cl)ccc12 (stereo not drawn) [Chloroquine]
IC50 (P. falciparum 3D7): 10 nM
IC50 (P. knowlesi A1H.1): 10 nM
peripheral blood parasitemia (P. berghei QIMR; 10 mg/kg orally twice daily beginning 2 h p.i., data not shown): did not develop detectable peripheral blood parasitemia
IC50 [2]: 48900 nM

Cc1[nH]c2ccccc2c1CCNCc1ccc(/C=C/C(=O)NO)cc1 [Panobinostat]
IC50 (P. falciparum 3D7): 4 nM
IC50 (P. knowlesi A1H.1): 9 nM
greater inhibitory potency against Plasmodium parasites in vitro than vorinostat (Plasmodium parasites; from Table 1 IC50 values): 40–60 fold
inhibition at 20 µM [1]: 20 to 35%
inhibition at 10 µM (S. mansoni adult worms; Schistosoma mansoni, read-out: inhibition of adult worm pairing): 30 to 40%
inhibition at 10 µM (S. mansoni adult worms; Schistosoma mansoni, read-out: inhibition of egg production): ~50%
peripheral blood parasitemia compared to vehicle-only control mice (P. berghei QIMR): significant reduction
reduction in mean peripheral parasitemia compared to vehicle-only control (P. berghei QIMR; 25 mg/kg oral gavage twice daily, days 4-10): 2–3 fold
survival compared to vehicle control group (P. berghei QIMR; 25 mg/kg oral gavage twice daily, p = 0.0013): significantly improved
days after infection with significant reduction in parasitemia (P < 0.05) (P. berghei QIMR): 4 to 10 days
half-life in humans compared to mice ([4]; from Table 2 values): 6–10 fold
oral bioavailability (F%) in humans compared to mice ([4]; from Table 2 values): approximately five
Cmax ([4]; human, in vivo, po, 20 mg): ~70 nM
IC50 [2]: 70 nM
IC50 [3]: 180 nM
adverse effects in humans ([5]; 20 mg oral dose, ref FARYDAK product sheet (Novartis)): adverse effects are commonly reported
AUC0−∞ [5, 8]: 183–373 ng⋅h/mL
Cmax [5, 8]: 23 to 71 ng/mL
t1/2 [5, 8]: 16–30 ^d h
mean Cmax ([5]; humans, single oral dose 20 mg, ref European Medicines Agency, 2015): 24.3 (±12) ng/mL
half-life longer than vorinostat [6]: > 2 fold

C/C=C1\NC(=O)[C@H]2CSSCC/C=C/[C@H](CC(=O)N[C@H](C(C)C)C(=O)N2)OC(=O)[C@H](C(C)C)NC1=O [Romidepsin]
IC50 (P. falciparum 3D7): 140 nM
IC50 (P. knowlesi A1H.1): 210 nM
selectivity for the parasite over NFF or HEK 293 cells (Plasmodium parasites; P. knowlesi vs human cells, in abstract): not selective
inhibition of free L. donovani promastigotes ([1]; 20 μM): no growth inhibition
inhibition of adult worm pairing (S. mansoni adult worms; 10 μM): completely inhibited
inhibition of egg production (S. mansoni adult worms; 10 μM): completely inhibited
IC50 [2]: 1 nM
IC50 [3]: < 5 nM

O=C(CCCCCCC(=O)Nc1ccccc1)NO [Vorinostat]
peripheral blood parasitemia compared to vehicle-only control mice (P. berghei QIMR): significant reduction
days after infection with significant reduction in parasitemia (P < 0.05) (P. berghei QIMR): 4 to 7 days
AUC0−∞ [7]: 619 ng⋅h/mL
AUC0−∞ [5, 9]: 1698 ng⋅h/mL
Cmax [5, 9]: 658 ng/mL

O=C(C1CCCCC1)N1CC(=O)N2CCc3ccccc3C2C1 (stereo not drawn) [praziquantel]
effect on adult worms (S. mansoni adult worms; 10 μM): induced the death of adult worms
viability at 10 µM (S. mansoni adult worms; Schistosoma mansoni, read-out: adult worm viability): 10%
